A short description of this series: Toxicity liver stage against HepG2, at 10uM. In kind it is cell-based. Further details: test concentration 10 uM, cell line HepG2-A16-CD81EGFP. The settings on record: human, HepG2-A16-CD81EGFP cells; read-out: INHIBITION
In a few lines:
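Uninfected HepG2-A16-CD81EGFP cells, 3 × 10^3 per well, 1536-well, plated on prespotted compound at 10 μM final, parasite-free screening media added to match infected plates; puromycin 10 μM positive, DMSO 0.5% negative; run in parallel with 48 h PbLuc assay at 37 °C, 5% CO2; viability by CellTiter-Glo luminescence, normalized to controls.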
Turning to `Cc1nn(C)cc1C1CC(=O)Nc2c1cnn2C(C)C` (centres undefined), the cytotoxicity at 10 µM is -4.31%.

`COC(=O)CCNC(=O)c1cc(-c2ccc(OC)cc2)nn1C`: the cytotoxicity at 10 µM amounted to 4.75%.

As for `Cc1nn(CCNS(=O)(=O)c2ccccc2)c(C)c1Cl`, the cytotoxicity at 10 µM is -5.26%.

Regarding `CN1CCN(CC2CC2)C(=O)C12CCN(c1nccs1)CC2`, the cytotoxicity at 10 µM was -6.01%.

As to `CN1Cc2ccccc2CC2(CCN(c3ncccn3)CC2)C1=O`, the cytotoxicity at 10 µM was -7.42%.

For the compound `CN1CCN(Cc2ccco2)Cc2cccnc21`, the cytotoxicity at 10 µM was 2.04%.

On to `Cc1nn(C)c2c(=O)n(Cc3ccc(Cl)cc3)nnc12`, for which the cytotoxicity at 10 µM was -3.02%.

Consider `CCn1nc(C)c2nc(C(C)C)nc(NCC(=O)N3CCOCC3)c21`, for which the cytotoxicity at 10 µM came out at 3.07%.

`Cc1cccc(Cn2ccc(NS(C)(=O)=O)n2)c1`: the cytotoxicity at 10 µM was -6.6%.

Turning to `CCn1cc(N)c(C(=O)NCc2cnn(C)c2)n1`, the cytotoxicity at 10 µM was -0.729%.

As to `CC(C)CC(=O)N1CCC(Nc2nc(O)cc(-c3ccsc3)n2)CC1`, the cytotoxicity at 10 µM worked out at 11.3%.

`CCc1nccn1-c1nccnc1C1CCCN(C(=O)COC)C1` (centres undefined): the cytotoxicity at 10 µM is -21.5%.

In the case of `O=C(N[C@@H]1CCC[C@@H](N2CCCC2)[C@@H]1O)c1cc2ccccc2[nH]1`, the cytotoxicity at 10 µM was -16.2%.

Take `Cc1ccnc(C2CCN(C(=O)c3cnn(C)c3)C2)n1` (centres undefined): the cytotoxicity at 10 µM was -15%.

With `O=C(Cn1c(=O)n(Cc2ccco2)c2ncccc21)NC1CCCC1`, the cytotoxicity at 10 µM is -3.05%.

Take `Cc1cnccc1CN1CC[C@H](Oc2cccc(F)c2)[C@@](C)(O)C1`: the cytotoxicity at 10 µM was -5.55%.

On to `CN(C)c1ccc(CC2COCCN(Cc3nccn3C)C2)nn1` (centres undefined), for which the cytotoxicity at 10 µM was -10.2%.

Take `O=C(c1ccncc1)N1CCC(c2nc(O)cc(-c3ccncc3)n2)C1` (centres undefined): the cytotoxicity at 10 µM is 0.873%.

With `CN(C)c1cncc(C2CCN(C(=O)CO)CC2)n1`, the cytotoxicity at 10 µM is -1.37%.

For the compound `O=C(c1ccc(Cl)cc1)N1CCC(N2CCCOC2=O)CC1`, the cytotoxicity at 10 µM came out at 11.1%.

As to `CN1CC(=O)N(C2CCCNC2)Cc2c(NC3CCC3)ncnc21` (centres undefined), the cytotoxicity at 10 µM stood at 3.96%.

On to `CCn1nnnc1-c1cccc(NCc2nc(C)ccc2O)c1`, for which the cytotoxicity at 10 µM was -1.71%.

`CC(C)(C)c1cc(NC(=O)CNC2CCc3ncnn3C2)on1` (centres undefined): the cytotoxicity at 10 µM amounted to 9.03%.

Regarding `Cc1cc(S(C)(=O)=O)c(C)c(S(=O)(=O)NCC2CCCO2)c1` (centres undefined), the cytotoxicity at 10 µM is -8.02%.

For `Cc1nc(CNC(=O)NCCC2=CCCC2)oc1C`, the cytotoxicity at 10 µM is -1.18%.

As for `Cc1ccc(S(=O)(=O)CCC(=O)N(C)Cc2cnn(C)c2)cc1`, the cytotoxicity at 10 µM is -2.9%.

As for `CC(C)c1ccc2c(c1)CCCN2C(=O)CN(C)S(C)(=O)=O`, the cytotoxicity at 10 µM was determined as 3.78%.

On to `O=C(Nc1ccc(Cl)cn1)C1CCN(CCc2ccccn2)CC1`, for which the cytotoxicity at 10 µM is -6.55%.

Regarding `O=C(Nc1ccc(Cl)cn1)C1CCCN(CCc2ccccn2)C1` (centres undefined), the cytotoxicity at 10 µM is 7.33%.

In the case of `NC(=O)C1CCN(c2cncc(-n3cccn3)n2)CC1`, the cytotoxicity at 10 µM worked out at 12.5%.

For `CC(C)OCCC(=O)NCCc1csc(N2CCCC2)n1`, the cytotoxicity at 10 µM is -12.9%.

For the compound `Cc1cccc(C(=O)NCCNCC2CNc3ccnn3C2)c1` (centres undefined), the cytotoxicity at 10 µM was -0.00278%.

As for `CC(C)C1CN(C(=O)c2ccsc2)CCS1` (centres undefined), the cytotoxicity at 10 µM turned out to be 2.46%.

For `CCNC(=O)CN1CCN(c2cc(C)nc(-c3ccncc3)n2)CC1`, the cytotoxicity at 10 µM turned out to be 5.63%.

In the case of `O=C(NS(=O)(=O)c1ccc(F)cc1)C1CCOc2ccccc21` (centres undefined), the cytotoxicity at 10 µM was found to be 9.91%.

With `Cc1cc2cc(CNC3CCN(CC4CCOC4)CC3)oc2cc1C` (centres undefined), the cytotoxicity at 10 µM is -8.14%.

In the case of `Cc1csc(CNCC(C)c2nc3ccccc3o2)n1` (centres undefined), the cytotoxicity at 10 µM was -15.6%.

For `COCCNS(=O)(=O)c1ccc(CNc2ncccc2C#N)cc1`, the cytotoxicity at 10 µM was found to be 6.47%.

On to `CC(=O)c1ccc(C(=O)N2CCCCC2c2nc[nH]n2)cc1` (centres undefined), for which the cytotoxicity at 10 µM was -5.3%.

In the case of `Cc1noc(-c2ccnc(N3CCC(N4CCCC4)CC3)c2)n1`, the cytotoxicity at 10 µM was determined as 0.409%.

On to `CCc1n[nH]c(=O)c(C(=O)N2CCOC3(CCCC3)C2)c1CC`, for which the cytotoxicity at 10 µM worked out at 13.3%.

For `COc1ccccc1NC(=O)NC1(c2noc(CN(C)C)n2)CCCC1`, the cytotoxicity at 10 µM is -5.22%.

Take `CC(=O)N1CCC(NC(=O)c2ccc3c(c2O)OC(C)(C)C3)CC1`: the cytotoxicity at 10 µM was 0.519%.

`CS(=O)(=O)c1ccc(NC(=O)N2CCc3sccc3C2)cn1`: the cytotoxicity at 10 µM amounted to 85.1%.

On to `CSc1cc2c(cc1NC(=O)NCC(C)(C)C(N)=O)OCCO2`, for which the cytotoxicity at 10 µM was -10.9%.

Take `COCC1COCCC12CCN(S(=O)(=O)c1ccccc1C)CC2` (centres undefined): the cytotoxicity at 10 µM is -5.42%.

Consider `CCS(=O)(=O)N1C[C@@H](c2ccccc2)[C@@]2(CCNC2=O)C1`, for which the cytotoxicity at 10 µM is -108%.

Consider `Cn1cccc1C(=O)N1C[C@H]2CN(CCN3CCCC3)C(=O)[C@H]2C1`, for which the cytotoxicity at 10 µM is -119%.

For the compound `O=C(c1cccc(F)c1)N1CC[C@@H]2CN(c3ncccn3)CCO[C@@H]2C1`, the cytotoxicity at 10 µM is -71.5%.

On to `CN(C)C(=O)CNC(=O)c1ccn(-c2ccc3ccccn23)n1`, for which the cytotoxicity at 10 µM amounted to 0.74%.

With `CN(C)[C@@H]1CCN(C(=O)c2ccsc2)[C@H]1Cc1cnn(C)c1`, the cytotoxicity at 10 µM was -6.18%.

`COCC(C)NCc1nc(-c2ccc(C)cc2)c(-c2ccccn2)[nH]1` (centres undefined): the cytotoxicity at 10 µM was -3.81%.

With `CNC(C(=O)N1CCC(c2nccn2C(C)C)CC1)c1ccccc1` (centres undefined), the cytotoxicity at 10 µM turned out to be 0.258%.

For the compound `C=C(C)COc1ccccc1C(=O)N1CCC(C(=O)NCC)C1` (centres undefined), the cytotoxicity at 10 µM was determined as 8.89%.

For `Oc1ccccc1N1CCN(c2ncnc3sc4c(c23)CCNC4)CC1`, the cytotoxicity at 10 µM stood at 4.36%.

`OCC1CCN(C[C@@H]2CN(C3Cc4ccccc4C3)C[C@@H]2CO)CC1`: the cytotoxicity at 10 µM was -2.02%.

Turning to `Cc1cc(-c2nn(C)c(Cl)c2CN2CCCCC(N)C2)no1` (centres undefined), the cytotoxicity at 10 µM was -2.1%.

As to `CCc1c(C)sc2ncnc(N3C[C@H](O)[C@@H](N4CCCC4)C3)c12`, the cytotoxicity at 10 µM was -4.36%.

With `O=C1CCC2(CCCN(C(=O)c3ccoc3)C2)CN1CCc1c[nH]cn1` (centres undefined), the cytotoxicity at 10 µM turned out to be 4.54%.

In the case of `CCOCCCNc1nc2c(s1)c(C)nn2C`, the cytotoxicity at 10 µM was found to be 1.54%.

Regarding `CC(C)N1CCCC(C(=O)N2CCN(c3cnn(C)c(=O)c3)CC2)C1` (centres undefined), the cytotoxicity at 10 µM was -3.75%.

As for `CCc1nc(C)sc1CN1CC[C@](C)(O)[C@H](C)C1`, the cytotoxicity at 10 µM was -2.11%.

On to `CCn1c(C2CCN(C(=O)c3ccc4sc(C)nc4c3)CC2)n[nH]c1=O`, for which the cytotoxicity at 10 µM was -18%.

Consider `CCC[C@H]1CN(c2nc(CO)cs2)C[C@@H]1NC(=O)C1CCC1`, for which the cytotoxicity at 10 µM was determined as 6.07%.

As for `CN(Cc1noc2c1CCCC2)C(=O)C1CCOc2ccccc2C1` (centres undefined), the cytotoxicity at 10 µM is -7.11%.

In the case of `O=C(CCc1cn[nH]c1)N1CCC(C2CCN(c3ncccn3)CC2)C1` (centres undefined), the cytotoxicity at 10 µM stood at 10.2%.

On to `CN(Cc1cc(C(C)(C)C)n[nH]1)C(=O)c1ccc2nccn2c1`, for which the cytotoxicity at 10 µM was -7.01%.

For the compound `CCC1c2cccn2CCN1C(=O)c1ccc2nonc2c1` (centres undefined), the cytotoxicity at 10 µM was -13.2%.

Regarding `Cc1nsc(NC(=O)N2CCN(Cc3ccc(F)cc3)C(=O)C2)n1`, the cytotoxicity at 10 µM was found to be 1.07%.

Turning to `OCCN1CCN(Cc2coc(-c3cccc(F)c3)n2)CC1`, the cytotoxicity at 10 µM was -21.6%.

On to `CC(=O)c1ccc(N2CCN(C(=O)NCc3cc[nH]n3)CC2)cc1`, for which the cytotoxicity at 10 µM was -2.17%.

`COc1c(CNC2CCN(C(=O)C(C)C)CC2)c(C(C)C)nn1C`: the cytotoxicity at 10 µM worked out at 1.25%.

With `COc1ncccc1CNC(=O)N(Cc1ccc(F)cc1F)C1CC1`, the cytotoxicity at 10 µM was 0.139%.

Regarding `COCCNC(=O)CN1CCC(N2CCN(C)C2=O)CC1`, the cytotoxicity at 10 µM is 0.621%.

Regarding `OC(COCc1ccccc1Cl)CN1CCC(c2ccn[nH]2)CC1` (centres undefined), the cytotoxicity at 10 µM is -15.1%.

With `CCc1ncc2c(n1)CN(C(C)C(=O)Nc1ccc(Cl)cn1)CC2` (centres undefined), the cytotoxicity at 10 µM is -0.915%.

As for `Cc1nc(CN(C)C2CCN(Cc3nc4ccccc4n3C)C2)no1` (centres undefined), the cytotoxicity at 10 µM is -9.26%.

For the compound `CCC(CC)NC(=O)Cn1cc(-c2ccccc2)cn1`, the cytotoxicity at 10 µM is -0.0581%.

Regarding `O=C1CCC2(CCC(NCc3cccnc3)CC2)N1Cc1ccccc1` (centres undefined), the cytotoxicity at 10 µM was -2.04%.

Take `COc1cc(N2CCCn3cnc(COC(C)C)c3C2)ncn1`: the cytotoxicity at 10 µM is -5.3%.

Take `Cc1oncc1C(=O)N[C@@H]1CN(CC2CC2)C[C@@H]2CCCO[C@@H]21`: the cytotoxicity at 10 µM was -103%.

For the compound `C[C@H]1CN(c2ccccn2)C[C@@]12CCN(Cc1cccnc1)C2=O`, the cytotoxicity at 10 µM was -1.16%.

As to `Cc1nc(CN2C(=O)CC[C@@H]3[C@H]2CCN3C(=O)c2ccccn2)cs1`, the cytotoxicity at 10 µM was -77.7%.

With `C[C@@H]1CN(C(=O)c2ccc[nH]2)C[C@]12CCN(CCN1CCCC1)C2=O`, the cytotoxicity at 10 µM came out at 10.4%.

On to `Cc1noc2nc(C3CCN(Cc4cccnc4)CC3)cc(C(F)F)c12`, for which the cytotoxicity at 10 µM is -2.5%.

For the compound `CN(C)CCNC(=O)c1nc2c(s1)CCCN2C(=O)C1CC1`, the cytotoxicity at 10 µM was -108%.

In the case of `c1cnc(N2CCO[C@H]3CN(CC4CCOCC4)C[C@H]32)nc1`, the cytotoxicity at 10 µM is -95.9%.

Regarding `CCS(=O)(=O)N1CCN(Cc2ccncc2)c2nc(C)ccc2C1`, the cytotoxicity at 10 µM is -70.8%.

For `Cc1ccnc(C(=O)N2C[C@@H]3CN(S(C)(=O)=O)CCO[C@@H]3C2)c1`, the cytotoxicity at 10 µM was -3.92%.

Turning to `CC(C)NC(=O)[C@H]1C[C@@H]2[C@@H](C1)OCCN2CC1CC1`, the cytotoxicity at 10 µM is -6.13%.

For `COCCN1CCC2(CCCN(c3ncccn3)C2)C1` (centres undefined), the cytotoxicity at 10 µM was determined as 1.36%.

For the compound `O=C(Nc1cccnc1)[C@H]1C[C@H]2CN(S(=O)(=O)C3CC3)C[C@@H]1O2`, the cytotoxicity at 10 µM is -71.8%.

For `CC(=O)N1C[C@H]2CC[C@@H](C1)N(C(=O)CCc1n[nH]c3c1CCCC3)C2`, the cytotoxicity at 10 µM was 10.3%.

In the case of `O=C(NCC1CCCCC1)N1C[C@@H]2C[C@H](C(=O)N3CCCC3)[C@H](C1)O2`, the cytotoxicity at 10 µM was -2.48%.

Source of the values: ChEMBL document CHEMBL4513216, “Probing the Open Global Health Chemical Diversity Library for Multistage-Active Starting Points for Next-Generation Antimalarials” (ACS Infect Dis, 2020).
